Screening results as filed in PubChem.
PMI act hi M6P – PMI (human) activation, high substrate; P34949; coupled PMI enzyme assay, resazurin fluorescence, 20 min; hits give high values; 1 = untreated enzyme, 0 = substrate-free blank; activation factor at 20 µM; 0.34% of 190,000 active;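 active = activation factor of 2 or more at 20 µM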
Target sequence (P34949 whole entry, looked up): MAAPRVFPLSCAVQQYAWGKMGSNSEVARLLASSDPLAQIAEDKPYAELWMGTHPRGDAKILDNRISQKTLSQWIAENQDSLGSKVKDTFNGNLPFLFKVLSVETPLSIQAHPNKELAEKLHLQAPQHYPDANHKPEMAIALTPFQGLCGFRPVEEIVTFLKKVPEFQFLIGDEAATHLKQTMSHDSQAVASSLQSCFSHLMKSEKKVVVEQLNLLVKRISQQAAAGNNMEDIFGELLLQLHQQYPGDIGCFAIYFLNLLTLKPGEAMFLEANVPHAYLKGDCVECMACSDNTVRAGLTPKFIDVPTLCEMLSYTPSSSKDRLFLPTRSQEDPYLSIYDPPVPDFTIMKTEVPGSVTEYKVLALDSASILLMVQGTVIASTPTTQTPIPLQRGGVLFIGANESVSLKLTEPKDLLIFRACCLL
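Test system: Human PMI in coupled enzyme assay | Input: 15 ng/mL PMI | Medium: HEPES-buffered pH 7.4 with magnesium and detergent | Compound: One concentration, 20 µM, in 1% DMSO | Incubation: Enzyme reaction with compound 20 min at room temperature | Detection: Diaphorase-driven resazurin-to-resorufin fluorescence, excitation 544, emission 590 nm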
PMI act – phosphomannose isomerase (human) activation; 0.005% of 190,000 active; P34949; activation factor at 20 µM; purified human PMI, coupled resazurin fluorescence, 20 min; hits give high values; 1 = vehicle control, 0 substrate-free wells; AID 1214;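 active = activation factor of 2 or more at 20 µM, relative to plate controls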
Diaphorase inh – counter-screen for diaphorase-based assays: diaphorase inhibitors and chemical oxidizers. diaphorase resazurin-to-resorufin fluorescence, NADH, 16 min; bacterial (C. kluyveri) enzyme, not human. inhibition, % at 20 µM. 0.69% of 190,000 active. AID 1217;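 active = primary screen inhibition at 20 µM above a set limit, cut at about 50% in these data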
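Benchmarks: positive control wells lacking NADH, neutral wells with DMSO only. System: bacterial diaphorase enzyme (C. kluyveri). Input: 0.14 U/mL diaphorase, enzyme working solution. Detection: resorufin fluorescence, excitation 544 nm, emission 590 nm. Times: 16-min room-temperature incubation before reading.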
G6PDH CS – counter-screen for G6PDH assay hits: L. mesenteroides G6PDH inhibition | 0.12% of 200,000 active | Purified L. mesenteroides G6PDH, diaphorase/resazurin coupled fluorescence, 45 min | AID 1020 | inhibition, % at 5 µM; in the data active = inhibition above about 50%
Diaphorase act – diaphorase activation or chemical reduction counter-screen. Diaphorase/resazurin coupled assay, resorufin fluorescence, 16 min; hits give high values; 1 = vehicle wells, 0 = NADH-free wells. activation factor at 20 µM. 0.005% of 190,000 active;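 active = diaphorase activity raised at least twofold by the compound at 20 µM; inactive = activation factor below 2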
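System – purified diaphorase enzyme from Clostridium kluyveri · Input – enzyme 0.07 U/mL final · Also added – final NADH 0.114 mM, resazurin 0.1 mM · Measured by – fluorescence of resorufin, 544 nm excitation, 590 nm emission · Timing – 16 min enzyme reaction, ambient temperature · Measure – resorufin increase flagging diaphorase activators or reducers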
Large screens that a line does not name were inactive. Rows were chosen to be rich in hits. Some 1.1% of all compounds tested hit in one or more screens of this group.

Cc1ccc(C(=O)c2c(C)oc3c2C(=O)C(=O)c2ccccc2-3)cc1	Diaphorase inh 57, G6PDH CS 63
Cc1nc2sc(C(N)=O)c(N)c2c(C)c1CC(=O)c1ccccc1	PMI act hi M6P 2
CC(=O)Oc1ccc(N(C(C)=O)S(=O)(=O)c2ccc(C)c([N+](=O)[O-])c2)cc1	none
Cc1nc2c(c(=O)n1CCC1=CCCCC1)c1nc3ccccc3nc1n2/N=C/c1ccco1	Diaphorase inh 70
CCOC(=O)C1CCN(C(=O)c2c(C)oc3c2C(=O)c2ccccc2C3=O)CC1	G6PDH CS 60.4
Cc1cccc(Cn2ncc(Cl)c(Cl)c2=O)c1	none
CCCC1C2CN(C(C)C)CC=C2C(C#N)=C(N)C1(C#N)C#N (stereo unspecified)	none
CN=C1C([N+](=O)[O-])=CC=C2C1=NC1(CCCCC1)N2O	Diaphorase inh 72
Cc1ccc(NC(=O)CN2C(=O)S/C(=C/c3ccc(-c4cccc(C(=O)O)c4)o3)C2=O)cc1	Diaphorase inh 57
O=[N+]([O-])c1ccccc1N/N=C1\CC2CC=CC12 (stereo unspecified)	Diaphorase inh 61
O=C(CN1C(=O)C2CCCCC2C1=O)N1CCN(c2ccc(F)cc2)CC1 (stereo unspecified)	none
O=C(N/N=C/c1ccco1)c1cccc(N2Cc3ccccc3C2)c1	Diaphorase inh 60
CC/C(=N/O)c1cnnc(SC)n1	none
O=C(CSc1ncccc1C(=O)O)c1cccc(C(F)(F)F)c1	PMI act hi M6P 2.2
CC(=O)N1CCN(C2=Nc3cccc4cccc2c34)CC1	G6PDH CS 56.2
CC(C)C(=O)NC(=S)/C=C1/N(C)c2ccccc2C1(C)C	none
C=C(C)C1CC=C(C)/C(=N/NC(=O)COc2ccc(C)cc2)C1 (stereo unspecified)	none
COc1ccc(N(CCCN2C(=O)c3cccc4cccc(c34)C2=O)C(=O)c2cccnc2)cc1	Diaphorase inh 58.4
S=C(Nc1ccc2nccnc2c1)N1CCOCC1	none
COc1ccc(-c2csc(CCN3N=C(C)CC3=O)n2)cc1	PMI act hi M6P 2.1
Cc1cccc(N/N=C/c2ccccc2O)c1	PMI act hi M6P 2.8
Cc1cc(C)c2c(N)c(C(=O)N3CCc4ccccc4C3)sc2n1	PMI act hi M6P 2
CO/N=C\CC(=O)Nc1ccc(Cl)cc1Cl	none
Cc1c(O)cc2c(c1O)C(=O)CC(c1ccc(O)cc1)O2 (stereo unspecified)	none
O=C(CSc1nc2ccccc2s1)NNC(=O)Nc1ccc(Cl)c(Cl)c1	none
CCOCCCNC(=S)NCCCNc1nc2c(C)cc(C)cc2cc1C#N	PMI act hi M6P 2.1
CCCN(CCC)S(=O)(=O)c1ccc(C(=O)Nc2nc(-c3ccccc3)c(C(=O)OCC)s2)cc1	none
CC(NC(=O)/C(=C/c1ccc2c(c1)OCO2)NC(=O)c1cccc([N+](=O)[O-])c1)C(=O)O (stereo unspecified)	none
Cc1cc(C(=O)N/N=C/c2ccc(O)c([N+](=O)[O-])c2)n[nH]1	none
Cn1ccc(=S)c2ccccc21	PMI act hi M6P 2.2
Cc1c(-c2cccs2)[n+](=O)c2c(n1[O-])CCCCC2	none
O=C(NCCO)c1cc2ccccc2cc1O	Diaphorase inh 52.5
O=C1c2ccccc2NC(c2cn[nH]c2-c2ccc(Cl)cc2)N1O (stereo unspecified)	PMI act hi M6P 2.2
COc1ccccc1N1CCN(C2=Nc3cccc4cccc2c34)CC1	none
CCSc1cc(C2C(C#N)=C(N)OC(C)=C2C(=O)OC)c(C)o1 (stereo unspecified)	PMI act hi M6P 2
COc1cc(OC)nc(Oc2cc(/C=N/O)ccc2OC)n1	none
CCOC1(C)OCC(=O)[C@]2(CCC3C4CCC5=CC(=O)C=CC5(C)C4C(=O)CC32C)O1 (stereo partly specified)	none
CC(C)CC1NC(=S)N(C2CCCCC2)C1=O (stereo unspecified)	none
CSc1nncn1/N=C/c1ccc([N+](=O)[O-])cc1	none
Cc1ccc(C(=O)NC(=S)/C=C2\N(C)c3ccccc3C2(C)C)cc1	Diaphorase inh 67
CNC(=O)CN(c1ccc(F)cc1)S(=O)(=O)c1cc(C)ccc1OC	none
CCOC(=O)C(NCc1ccccc1)(NC(=O)c1ccccc1)C(F)(F)F (stereo unspecified)	none
CC/C(=N/Nc1cccc(C)c1)c1cnnc(SC)n1	PMI act hi M6P 2.3
